Measurements reported in paper PMC4589150 (Nature chemical biology, 2015).
Non-standard residues stand in square brackets, D forms with d. Residues, ends and D or L forms follow the SMILES beside them. No end group written: not given here. pS = N[C@@H](COP(=O)(O)O)C(=O)O

Columns and labels:
[1] = molecular target: fluorescein-phospho-SQEY-OH; assay: fluorescence polarisation
[2] = molecular target: T1, fluorescein-SQEY-OH; assay: fluorescence polarisation
T1 sequence (peptide, fluorescein on the N-terminus; free C-terminal carboxylate): SQEY

[3] = molecular target: histone H4 methylated K20 (Homo sapiens) (UniProt P62805); settings: cited from earlier work
[4] = molecular target: 53BP1-BRCT (Homo sapiens, UniProt Q12888); assay: Fluorescence anisotropy competition binding against fluorescein-pSQEY-OH
How it was run: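 Untagged 53BP1 tandem BRCT (6 μM; GST removed by PreScission, anion-exchange purified) with fluorescein-phospho-SQEY peptide (50 nM) and graded unlabelled competitor peptide. Buffer: 50 mM HEPES pH 7.5, 150 mM NaCl, 1 mM DTT. Anisotropy read after equilibration. IC50 from four-parameter sigmoidal fit. Ki from IC50 using bound/total ligand, receptor and direct-binding Kd.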

[5] = test system: MCM2; assay: CLASPI 'selectivity filter' SILAC proteomics in HeLa lysate; type: binding; settings: probes 5 μM, nocodazole-arrested HeLa lysate, SILAC LC-MS/MS
How it was run: (§1)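 Heavy (13C615N4-Arg 22 mg/L, 13C615N2-Lys 50 mg/L) or light SILAC-labelled HeLa S3 cells, nocodazole-arrested, lysed by cryogenic grinding. Lysates photo-cross-linked with γH2AX probe 1 or H2AX probe 2 (5 μM), combined, streptavidin-captured (0.5% SDS, 90 min RT), washed, dithionite-eluted. SDS-PAGE, in-gel trypsin digestion, LC-MS/MS on LTQ-Orbitrap, SILAC ratio quantitation. Forward and reverse label-swap runs.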

[6] = test system: 53BP1; assay: as above; type: binding; settings: probes 5 μM, nocodazole-arrested HeLa lysate, SILAC LC-MS/MS
How it was run: as §1

[7] = test system: POLG; assay: as above; type: binding; settings: probes 5 μM, nocodazole-arrested HeLa lysate, SILAC LC-MS/MS
How it was run: as §1

[8] = test system: MDC1; assay: as above; type: binding; settings: probes 5 μM, nocodazole-arrested HeLa lysate, SILAC LC-MS/MS
How it was run: as §1

[9] = test system: SIRT1; assay: as above; type: binding; settings: probes 5 μM, nocodazole-arrested HeLa lysate, SILAC LC-MS/MS
How it was run: as §1

[10] = molecular target: GST-53BP1 residues 1702-1972 (BRCT domains fragment) (Homo sapiens, UniProt Q12888); type: binding
How it was run: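 GST-53BP1 (residues 1702-1972; E. coli-expressed, glutathione-affinity purified, dialysed), 200 nM, with probe 1 or probe 2 (5 μM), or with probe 1 plus γH2AX peptide (100 μM). Incubation 20 min on ice, then 365 nm UV for 15 min on ice. Cross-linking read by streptavidin Western blot. Two independent experiments.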

[11] = molecular target: T2, MDC1-BRCT (Homo sapiens, UniProt Q14676); type: binding
T2 sequence (Q14676 1883-2089): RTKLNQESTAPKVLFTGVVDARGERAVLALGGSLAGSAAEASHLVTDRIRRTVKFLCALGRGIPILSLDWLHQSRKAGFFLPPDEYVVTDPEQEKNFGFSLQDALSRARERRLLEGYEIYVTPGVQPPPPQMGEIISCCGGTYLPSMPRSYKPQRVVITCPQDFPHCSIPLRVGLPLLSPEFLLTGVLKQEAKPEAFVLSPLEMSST
How it was run: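 E. coli-expressed, glutathione-affinity-purified MDC1-BRCT (200 nM) with biotinylated probe 1 (1 μM) and graded γH2AX competitor peptide (Ac-KKATQApSQEY-OH). Incubation 20 min on ice, then 365 nm UV for 15 min on ice. Cross-linked complexes detected by Western blot with streptavidin-based detection. Mean ± s.d., n=3.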

[12] = molecular target: 53BP1-BRCT (53BP1 tandem BRCT domains, residues 1702-1972), untagged (human) (UniProt Q12888); assay: fluorescence polarisation
Sequence of 53BP1-BRCT (53BP1 tandem BRCT domains, residues 1702-1972), untagged (human) (Q12888 1702-1972): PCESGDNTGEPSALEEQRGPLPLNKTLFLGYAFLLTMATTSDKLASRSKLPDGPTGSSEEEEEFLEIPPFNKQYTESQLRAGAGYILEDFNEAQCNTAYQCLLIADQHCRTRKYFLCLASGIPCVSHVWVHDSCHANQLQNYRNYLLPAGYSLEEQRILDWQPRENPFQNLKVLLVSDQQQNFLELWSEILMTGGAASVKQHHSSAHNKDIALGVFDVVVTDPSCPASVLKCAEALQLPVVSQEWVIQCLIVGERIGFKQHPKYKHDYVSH

Sequence of GST-53BP1 residues 1702-1972 (BRCT domains fragment) (Q12888 1702-1972): as above
Sequence of 53BP1-BRCT (Q12888 1702-1972): as above

53BP1-BRCT (53BP1 tandem BRCT domains, residues 1702-1972), untagged (from UniProt Q12888 1702-1972) (domain or fragment)
Kd [1]: 2.7 µM
percent of peptide bound at 50 μM 53BP1-BRCT [2]: 10%

53BP1 tandem Tudor (from UniProt Q12888)
Kd [3]: 20 µM

NC(=O)CC[C@H](NC(=O)[C@@H](N)COP(=O)(O)O)C(=O)N[C@@H](CCC(=O)O)C(=O)N[C@@H](Cc1ccc(O)cc1)C(=O)O [pSQEY-OH] (H-[pS]QEY-OH)
Ki [4]: 7.5 ± 1.1 µM

NC(=O)CC[C@H](NC(=O)[C@@H](N)COP(=O)(O)O)C(=O)N[C@@H](CCC(=O)O)C(=O)N[C@@H](Cc1ccc(O)cc1)C(N)=O [pSQEY-NH2] (H-[pS]QEY-NH2)
Ki [4]: 25 ± 0.58 µM

53BP1-BRCT K1814M (from UniProt Q12888 1702-1972) (domain or fragment)
Kd [1]: > 70 µM

CC(=O)N[C@@H](Cc1cn(CCc2ccc(O)c(N=Nc3ccc(C(=O)NCCOCCOCCOCCOCCNC(=O)CCCC[C@@H]4SC[C@@H]5NC(=O)N[C@@H]54)cc3)c2)nn1)C(=O)N[C@@H](CCCCN)C(=O)N[C@@H](CCCCN)C(=O)N[C@@H](C)C(=O)N[C@@H](Cc1ccc(C(=O)c2ccccc2)cc1)C(=O)N[C@@H](CCC(N)=O)C(=O)N[C@@H](C)C(=O)N[C@@H](COP(=O)(O)O)C(=O)N[C@@H](CCC(N)=O)C(=O)N[C@@H](CCC(=O)O)C(=O)N[C@@H](Cc1ccc(O)cc1)C(=O)O [probe 1]
enrichment ratio of MCM2, probe 1 relative to probe 2 [5]: 2.5–3.5
enrichment ratio of 53BP1, probe 1 relative to probe 2 [6]: 4.9
enrichment ratio of POLG, probe 1 relative to probe 2 [7]: 2.5–3.5
enrichment ratio of MDC1, probe 1 relative to probe 2 [8]: 3.9
enrichment ratio of SIRT1, probe 1 relative to probe 2 [9]: 2.5–3.5
photo-cross-linking to BRCT domains fragment (in words) ([10]; probe 5 μM, streptavidin Western blot, representative of 2 experiments): robust cross-linking

53BP1-BRCT R1811Q (from UniProt Q12888 1702-1972) (domain or fragment)
Kd [1]: 35 µM

CC(=O)N[C@@H](CCCCN)C(=O)N[C@@H](CCCCN)C(=O)N[C@@H](C)C(=O)N[C@H](C(=O)N[C@@H](CCC(N)=O)C(=O)N[C@@H](C)C(=O)N[C@@H](COP(=O)(O)O)C(=O)N[C@@H](CCC(N)=O)C(=O)N[C@@H](CCC(=O)O)C(=O)N[C@@H](Cc1ccc(O)cc1)C(=O)O)[C@@H](C)O [γH2AX peptide, Ac-KKATQApSQEY-OH, reference compound] (Ac-KKATQA[pS]QEY-OH)
IC50 [11]: 4.4 ± 1.6 µM
Kd [10]: < 100 µM

B1: phospho-SPTF-OH (peptide)
peptide: [pS]PTF-OH
Ki [12]: 46 µM

B2: phospho-SQEY-NH2 (peptide)
peptide: [pS]QEY-NH2
Ki [12]: 25 µM

B3: unlabeled phospho-SQEY-OH tetrapeptide (peptide)
peptide: [pS]QEY-OH
Ki [12]: 7.5 µM
